# “And” between values parts separate entries of the source, which are not always exact repeats. Equal entries are not always repeated.
# System: U2OS
# Assay: Multiplex assay against U2OS
# Assay type: toxicity, cell-based
# Conditions: human, number of replicates 2
# How it was run: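 Live cells were stained at seeding with Hoechst33342, BioTracker Green Microtubule Cytoskeleton Dye, MitoTracker Red and Annexin V Alexa Fluor 680, then imaged on a CQ1 microscope at 37°C and 5% CO2 after compound addition. CellPathfinder machine-learning gating split cells into Hoechst high-intensity objects or normal cells. Normal cells were split into healthy, pyknosed or fragmented nuclei, and pyknosed cells into mitotic or apoptotic. Tubulin, mitochondrial-mass and membrane-permeability phenotypes are per cents of healthy-nucleus cells.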
# [1] = 12 h, 1 µM, compound concentration 1 uM
# [2] = 12 h, 10 µM, compound concentration 10 uM
# [3] = 24 h, 1 µM, compound concentration 1 uM
# [4] = 24 h, 10 µM, compound concentration 10 uM
# [5] = 48 h, 1 µM, compound concentration 1 uM
# [6] = 48 h, 10 µM, compound concentration 10 uM
structure (smiles),measurement,setting,value
O=C1NC(=O)C(c2ccccc2[N+](=O)[O-])=C1Nc1ccc(O)c(Cl)c1,Population Apoptotic (%),[1],100% and 38%
same,Population Fragmented Nuclei (%),[1],12% and 5%
same,Population Healthy Nuclei (%),[1],80% and 83%
same,Population Hoechst High Intensity Objects (%),[1],0%
same,Population Membrane Permeable-Phenotype (%),[1],0% and 1%
same,Population Mitochondria Different-Phenotype (%),[1],0%
same,Population Normal (%),[1],100%
same,Population Pyknosed Nuclei (%),[1],8% and 10%
same,Population Tubulin-Different-Phenotype (%),[1],85% and 90%
same,Population Apoptotic (%),[2],80% and 37%
same,Population Fragmented Nuclei (%),[2],9% and 5%
same,Population Healthy Nuclei (%),[2],68% and 83%
same,Population Hoechst High Intensity Objects (%),[2],0% and 3%
same,Population Membrane Permeable-Phenotype (%),[2],6% and 3%
same,Population Mitochondria Different-Phenotype (%),[2],6% and 0%
same,Population Normal (%),[2],100% and 96%
same,Population Pyknosed Nuclei (%),[2],22% and 10%
same,Population Tubulin-Different-Phenotype (%),[2],73% and 92%
same,Total Cell Count,[2],22
same,Population Apoptotic (%),[3],40% and 37%
same,Population Healthy Nuclei (%),[3],67% and 86%
same,Population Hoechst High Intensity Objects (%),[3],0%
same,Population Membrane Permeable-Phenotype (%),[3],4% and 2%
same,Population Mitochondria Different-Phenotype (%),[3],0%
same,Population Mitotic Cells (%),[3],60% and 62%
same,Population Normal (%),[3],100%
same,Population Pyknosed Nuclei (%),[3],14% and 10%
same,Population Tubulin-Different-Phenotype (%),[3],73% and 92%
same,Population Apoptotic (%),[4],66% and 31%
same,Population Fragmented Nuclei (%),[4],8% and 5%
same,Population Healthy Nuclei (%),[4],73% and 84%
same,Population Hoechst High Intensity Objects (%),[4],0%
same,Population Membrane Permeable-Phenotype (%),[4],4% and 1%
same,Population Mitochondria Different-Phenotype (%),[4],4% and 0%
same,Population Mitotic Cells (%),[4],33% and 68%
same,Population Normal (%),[4],100% and 99%
same,Population Pyknosed Nuclei (%),[4],17% and 10%
same,Population Tubulin-Different-Phenotype (%),[4],84% and 95%
same,Population Apoptotic (%),[5],71% and 55%
same,Population Fragmented Nuclei (%),[5],9% and 3%
same,Population Healthy Nuclei (%),[5],80% and 90%
same,Population Hoechst High Intensity Objects (%),[5],0%
same,Population Membrane Permeable-Phenotype (%),[5],1%
same,Population Mitochondria Different-Phenotype (%),[5],0%
same,Population Mitotic Cells (%),[5],28% and 44%
same,Population Normal (%),[5],100%
same,Population Pyknosed Nuclei (%),[5],10% and 5%
same,Population Tubulin-Different-Phenotype (%),[5],86% and 93%
same,Population Apoptotic (%),[6],22% and 31%
same,Population Fragmented Nuclei (%),[6],5% and 7%
same,Population Healthy Nuclei (%),[6],77% and 85%
same,Population Hoechst High Intensity Objects (%),[6],0% and 2%
same,Population Membrane Permeable-Phenotype (%),[6],2% and 0%
same,Population Mitochondria Different-Phenotype (%),[6],2% and 0%
same,Population Mitotic Cells (%),[6],77% and 68%
same,Population Normal (%),[6],100% and 97%
same,Population Pyknosed Nuclei (%),[6],16% and 7%
same,Population Tubulin-Different-Phenotype (%),[6],92% and 98%
NC(=O)c1ccc(-c2nc(-c3ccc4c(c3)OCCO4)c(-c3ccccn3)[nH]2)cc1,Population Apoptotic (%),[1],40% and 85%
same,Population Fragmented Nuclei (%),[1],1% and 4%
same,Population Healthy Nuclei (%),[1],88% and 86%
same,Population Hoechst High Intensity Objects (%),[1],1% and 0%
same,Population Membrane Permeable-Phenotype (%),[1],4% and 1%
same,Population Mitochondria Different-Phenotype (%),[1],0% and 1%
same,Population Normal (%),[1],98% and 100%
same,Population Pyknosed Nuclei (%),[1],9%
same,Population Tubulin-Different-Phenotype (%),[1],53% and 86%
same,Total Cell Count,[1],54 and 150
same,Population Apoptotic (%),[2],46% and 33%
same,Population Healthy Nuclei (%),[2],78% and 63%
same,Population Hoechst High Intensity Objects (%),[2],0%
same,Population Membrane Permeable-Phenotype (%),[2],4% and 0%
same,Population Mitochondria Different-Phenotype (%),[2],3% and 0%
same,Population Mitotic Cells (%),[2],53% and 66%
same,Population Normal (%),[2],100%
same,Population Pyknosed Nuclei (%),[2],14% and 8%
same,Population Tubulin-Different-Phenotype (%),[2],62% and 39%
same,Population Apoptotic (%),[3],54% and 64%
same,Population Fragmented Nuclei (%),[3],2% and 1%
same,Population Healthy Nuclei (%),[3],84% and 92%
same,Population Hoechst High Intensity Objects (%),[3],0%
same,Population Membrane Permeable-Phenotype (%),[3],1%
same,Population Mitochondria Different-Phenotype (%),[3],0%
same,Population Mitotic Cells (%),[3],45% and 35%
same,Population Normal (%),[3],100%
same,Population Pyknosed Nuclei (%),[3],13% and 6%
same,Population Tubulin-Different-Phenotype (%),[3],56% and 92%
same,Total Cell Count,[3],84 and 214
same,Population Healthy Nuclei (%),[4],86% and 65%
same,Population Hoechst High Intensity Objects (%),[4],0%
same,Population Membrane Permeable-Phenotype (%),[4],3% and 0%
same,Population Mitochondria Different-Phenotype (%),[4],4% and 3%
same,Population Normal (%),[4],99% and 100%
same,Population Pyknosed Nuclei (%),[4],9% and 2%
same,Population Tubulin-Different-Phenotype (%),[4],59% and 48%
same,Population Apoptotic (%),[5],52% and 74%
same,Population Fragmented Nuclei (%),[5],6% and 3%
same,Population Healthy Nuclei (%),[5],82% and 90%
same,Population Hoechst High Intensity Objects (%),[5],0%
same,Population Membrane Permeable-Phenotype (%),[5],0% and 1%
same,Population Mitochondria Different-Phenotype (%),[5],0%
same,Population Mitotic Cells (%),[5],47% and 25%
same,Population Normal (%),[5],100%
same,Population Pyknosed Nuclei (%),[5],10% and 6%
same,Population Tubulin-Different-Phenotype (%),[5],62% and 95%
same,Population Apoptotic (%),[6],77% and 78%
same,Population Fragmented Nuclei (%),[6],21% and 7%
same,Population Healthy Nuclei (%),[6],66% and 78%
same,Population Hoechst High Intensity Objects (%),[6],0%
same,Population Membrane Permeable-Phenotype (%),[6],8% and 3%
same,Population Mitochondria Different-Phenotype (%),[6],4% and 2%
same,Population Mitotic Cells (%),[6],22% and 21%
same,Population Normal (%),[6],100%
same,Population Pyknosed Nuclei (%),[6],12% and 14%
same,Population Tubulin-Different-Phenotype (%),[6],61% and 67%
